Measured values: ChEMBL document CHEMBL3272343, “Etodolic acid and related compounds. Chemistry and antiinflammatory actions of some potent di- and trisubstituted 1, 3, 4, 9-tetrahydropyrano[3, 4-b]indole-1-acetic acids” (J Med Chem, 1976)
The source made the active and inactive calls. The rule behind the calls is not given here.

Assays:
Rattus norvegicus [1] = experiment: Antiinflammatory activity in rat assessed as inhibition of adjuvant-induced arthritis administered for 9 days into foot pad 14 days after adjuvant challenge measured on day 22 by mercury displacement analysis; assay type: functional
Procedure, shortened: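 Oral dosing in groups of six rats with established adjuvant arthritis (Mycobacterium butyricum in mineral oil, injected into left hind foot pad). Treatment ran from day 14 to day 22 (9 po administrations). Injected-paw volume was measured by mercury displacement. A decrease of 0.5 ml or more counted as a therapeutic effect. ED50 was derived by probit analysis of responder counts. Maximum screening dose was 100 mg/kg.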

Rattus norvegicus [2] = experiment: Antiinflammatory activity in po dosed rat assessed as inhibition of carrageenin-induced paw edema; assay type: functional
[3] = Gastrointestinal toxicity in 8 hrs starved po dosed Charles River rat assessed as ulcerogenic effect after 18 hrs; assay type: organism-based; conditions: in vivo, read-out: UD50
Procedure, shortened: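 Acute ulcerogenicity in male Charles River rats (180–200 g), housed in individual cages and starved 8 hr before oral dosing. UD50 was calculated graphically.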

[4] = Therapeutic index, ratio of UD50 for 8 hrs starved po dosed Charles River rat to ED50 for rat assessed as inhibition of adjuvant-induced arthritis; assay type: organism-based; conditions: in vivo, read-out: TI
Procedure, shortened: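 Ratio of UD50 to ED50. UD50 came from starved (8 hr) male Charles River rats dosed orally and was calculated graphically. ED50 came from the 9-dose oral adjuvant-arthritis therapeutic test (day 14–22, mercury-displacement paw volume, ≥0.5 ml decrease as responder) and was derived by probit analysis.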

Rattus norvegicus [5] = experiment: Antiinflammatory activity in rat assessed as inhibition of adjuvant-induced arthritis at 20 mg/kg administered for 9 days into foot pad 14 days after adjuvant challenge measured on day 22 by mercury displacement analysis; assay type: functional, organism-based; set-up: dose 20 mg/kg
Procedure, shortened: (§1)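 Therapeutic test in groups of six rats with adjuvant arthritis (Mycobacterium butyricum in mineral oil, left hind foot pad). Oral treatment ran from day 14 to day 22 (9 po doses). Injected-paw volume was measured by mercury displacement. Rats whose paw shrank by 0.5 ml or more were scored as showing a therapeutic effect; smaller changes counted as negative.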

Rattus norvegicus [6] = experiment: Antiinflammatory activity in rat assessed as inhibition of adjuvant-induced arthritis at 25 mg/kg administered for 9 days into foot pad 14 days after adjuvant challenge measured on day 22 by mercury displacement analysis; assay type: functional, organism-based; set-up: dose 25 mg/kg; procedure, shortened: as §1
Rattus norvegicus [7] = experiment: Antiinflammatory activity in rat assessed as inhibition of adjuvant-induced arthritis at 50 mg/kg administered for 9 days into foot pad 14 days after adjuvant challenge measured on day 22 by mercury displacement analysis; assay type: functional, organism-based; set-up: dose 50 mg/kg; procedure, shortened: as §1

Row | SMILES | ED50 (Rattus norvegicus [1]) | also measured
1 | CCCC1(CC(=O)O)OCCc2c1[nH]c1c(C)c(Cl)ccc21 (centres undefined) | 3.4 mg/kg | –
2 | CCC(C)c1cccc2c3c([nH]c12)C(CC)(CC(=O)O)OCC3 (centres undefined) | 2.6 mg/kg | –
3 | CCC1(CC(=O)O)OCCc2c1[nH]c1c(OC)ccc(OC)c21 (centres undefined) | 100 mg/kg | –
4 | CCC1(CC(=O)O)OCCc2c1[nH]c1c(CC(C)C)cccc21 (centres undefined) | 5 mg/kg | –
5 | CCC1(CC(=O)O)OCCc2c1[nH]c1cccc(C)c21 (centres undefined) | 11 mg/kg | –
6 | CCCC1(CC(=O)O)OCCc2c1[nH]c1cc(Cl)ccc21 (centres undefined) | 3.7 mg/kg | –
7 | CCC1(CC(=O)O)OCCc2c1[nH]c1c(C)c(Cl)ccc21 (centres undefined) | 0.6 mg/kg | ED30 (Rattus norvegicus [2]): 15 mg/kg; TD50 at 18 h [3]: 25 mg/kg; selectivity ratio [4]: 41
8 | CCCCc1cccc2c3c([nH]c12)C(CC)(CC(=O)O)OCC3 (centres undefined) | – | inhibition (Rattus norvegicus [5]): inactive
9 | CCCC1(CC(=O)O)OCCc2c1[nH]c1c(C)cccc21 (centres undefined) | 11.8 mg/kg | –
10 | CCC1(CC(=O)O)OCCc2c1[nH]c1c(C)ccc(C)c21 (centres undefined) | 3.2 mg/kg | –
11 | CCC1(CC(=O)O)OCCc2c1[nH]c1cc(F)ccc21 (centres undefined) | 3 mg/kg | –
12 | CCC1(CC(=O)O)OCCc2c1[nH]c1ccc(F)cc21 (centres undefined) | 5 mg/kg | –
13 | CCC1(CC(=O)O)OCCc2c1[nH]c1ccc(Br)cc21 (centres undefined) | – | inhibition (Rattus norvegicus [6]): inactive
14 | CCC1(CC(=O)O)OCCc2c1[nH]c1c(C(C)C)cccc21 (centres undefined) | 1.6 mg/kg | –
15 | CCC1(CC(=O)O)OCCc2c1[nH]c1c(Cl)cccc21 (centres undefined) | 2.4 mg/kg | –
16 | CCCC1(CC(=O)O)OCCc2c1[nH]c1c(CC)cccc21 (centres undefined) | 7.4 mg/kg | –
17 | CCC1(CC(=O)O)OCCc2c1[nH]c1cccc(Cl)c21 (centres undefined) | 7 mg/kg | –
18 | CCCC1(CC(=O)O)OCCc2c1[nH]c1ccc(C)cc21 (centres undefined) | – | inhibition (Rattus norvegicus [6]): inactive
19 | CCC1(CC(=O)O)OCCc2c1[nH]c1c(C(C)(C)C)cccc21 (centres undefined) | 1.9 mg/kg | –
20 | CCC1(CC(=O)O)OCCc2c1[nH]c1c(Cl)c(Cl)ccc21 (centres undefined) | 1.1 mg/kg | –

Row | SMILES | ED50 (Rattus norvegicus [1]) | also measured
21 | COc1ccc2c(c1)c(CC(=O)O)c(C)n2C(=O)c1ccc(Cl)cc1 [INDOMETHACIN] | 0.2 mg/kg | ED30 (Rattus norvegicus [2]): 1.3 mg/kg; TD50 at 18 h [3]: 6 mg/kg; selectivity ratio [4]: 30
22 | CCC1(CC(=O)O)OCCc2c1[nH]c1c(OC)cccc21 (centres undefined) | – | Activity (Rattus norvegicus [6]): inactive
23 | CCC1(CC(=O)O)OCCc2c1[nH]c1cc(Cl)ccc21 (centres undefined) | 3.2 mg/kg | –
24 | CCC1(CC(=O)O)OCCc2c1[nH]c1c(C)c(F)ccc21 (centres undefined) | 0.9 mg/kg | ED30 (Rattus norvegicus [2]): 37 mg/kg; TD50 at 18 h [3]: 26 mg/kg; selectivity ratio [4]: 29
25 | CCCC1(CC(=O)O)OCCc2c1[nH]c1cccc(Cl)c21 (centres undefined) | > 25 mg/kg | –
26 | CCC1(CC(=O)O)OCCc2c1[nH]c1cc(C(F)(F)F)ccc21 (centres undefined) | 1.2 mg/kg | –
27 | CCCCC1C(=O)N(c2ccccc2)N(c2ccccc2)C1=O [PHENYLBUTAZONE] | 5.4 mg/kg | TD50 at 18 h [3]: 100 mg/kg
28 | CCCc1cccc2c3c([nH]c12)C(CCC)(CC(=O)O)OCC3 (centres undefined) | 6 mg/kg | –
29 | CCC1(CC(=O)O)OCCc2c1[nH]c1c(C)cccc21 (centres undefined) | 4.3 mg/kg | –
30 | CCCC1(CC(=O)O)OCCc2c1[nH]c1cccc(C)c21 (centres undefined) | 10 mg/kg | –
31 | CCCc1cccc2c3c([nH]c12)C(CC)(CC(=O)O)OCC3 (centres undefined) | 0.4 mg/kg | ED30 (Rattus norvegicus [2]): 10 mg/kg; TD50 at 18 h [3]: 20 mg/kg; selectivity ratio [4]: 50
32 | CCC1(CC(=O)O)OCCc2c1[nH]c1c(Cl)ccc(Cl)c21 (centres undefined) | 5.5 mg/kg | –
33 | CCC1(CC(=O)O)OCCc2c1[nH]c1c(C3CCCC3)cccc21 (centres undefined) | > 5 mg/kg | –
34 | CCCC1(CC(=O)O)OCCc2c1[nH]c1cc(OC)ccc21 (centres undefined) | – | inhibition (Rattus norvegicus [6]): inactive
35 | CCc1cccc2c3c([nH]c12)C(CC)(CC(=O)O)OCC3 (centres undefined) [ETODOLAC] | 0.7 mg/kg | TD50 at 18 h [3]: 60 mg/kg; selectivity ratio [4]: 85
36 | CCC1(CC(=O)O)OCCc2c1[nH]c1c(C3CCCCC3)cccc21 (centres undefined) | > 10 mg/kg | –
37 | CCC1(CC(=O)O)OCCc2c1[nH]c1c(Cl)c(C)ccc21 (centres undefined) | 4.1 mg/kg | –
38 | CCC1(CC(=O)O)OCCc2c1[nH]c1c(C3CC3)cccc21 (centres undefined) | 1 mg/kg | –
39 | CCCC1(CC(=O)O)OCCc2c1[nH]c1cc(C)ccc21 (centres undefined) | – | inhibition (Rattus norvegicus [7]): inactive
